# Test results: ChEMBL document CHEMBL1155427, “Dopamine receptor ligands. Part 18: (1) modification of the structural skeleton of indolobenzazecine-type dopamine receptor antagonists” (J Med Chem, 2010)
# Calls of active or inactive are those of the source. The rule behind the calls is not given here.
# Experiments:
# D(1A) dopamine receptor [1] = target: T1, D(1A) dopamine receptor (Homo sapiens, UniProt P21728); assay: Displacement of [3H]SCH23390 from human recombinant dopamine D1 receptor expressed in HEK293 cells by microplate scintillation counting; assay type: cell-based
# Summary of the method: (§1)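 Human D1 or D5 receptor stably expressed in HEK cells. Ki values in nM are means of two or three experiments, each run in triplicate, ± SEM.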
# D(2) dopamine receptor [2] = target: T2, D(2) dopamine receptor (Homo sapiens, UniProt P14416); assay: Displacement of [3H]spiperone from human recombinant dopamine D2L receptor expressed in HEK293 cells by microplate scintillation counting; assay type: cell-based
# Summary of the method: (§2)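 Human D2L or D3 receptor stably expressed in HEK cells, or D4.4 in CHO cells. Competition binding against [3H]spiperone as the D2-like radioligand. Ki values in nM are means of two or three experiments, each run in triplicate, ± SEM.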
# D(1B) dopamine receptor = D(1B) dopamine receptor (Homo sapiens, UniProt P21918); assay: Displacement of [3H]radioligand from human recombinant dopamine D5 receptor expressed in HEK293 cells by microplate scintillation counting; assay type: cell-based; summary of the method: as §1
# D(1A) dopamine receptor [3] = target: T1, D(1A) dopamine receptor; assay: Antagonist activity at human dopamine D1 receptor expressed in HEK293 cells assessed as inhibition of SKF-38393-induced calcium influx; assay type: functional, cell-based
# Summary of the method: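 HEK293 cells stably expressing the human D1 receptor were loaded with a fluorescent dye. Cells were preincubated with rising concentrations of test ligand, then SKF 38393 agonist was injected. Ca2+-induced fluorescence was read on a microplate reader.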
# D(3) dopamine receptor = D(3) dopamine receptor (Homo sapiens, UniProt P35462); assay: Displacement of [3H]radioligand from human recombinant dopamine D3 receptor expressed in HEK293 cells by microplate scintillation counting; assay type: cell-based; summary of the method: as §2
# D(2) dopamine receptor [4] = target: T2, D(2) dopamine receptor; assay: Antagonist activity at human dopamine D2L receptor expressed in HEK293 cells assessed as inhibition of quinpirole-induced calcium influx
# D(4) dopamine receptor = target: T3, D(4) dopamine receptor (Homo sapiens, UniProt P21917); assay: Displacement of [3H]radioligand from human recombinant dopamine D4.4 receptor expressed in CHO cells by microplate scintillation counting; assay type: cell-based; summary of the method: as §2
# T3 sequence (P21917 whole entry): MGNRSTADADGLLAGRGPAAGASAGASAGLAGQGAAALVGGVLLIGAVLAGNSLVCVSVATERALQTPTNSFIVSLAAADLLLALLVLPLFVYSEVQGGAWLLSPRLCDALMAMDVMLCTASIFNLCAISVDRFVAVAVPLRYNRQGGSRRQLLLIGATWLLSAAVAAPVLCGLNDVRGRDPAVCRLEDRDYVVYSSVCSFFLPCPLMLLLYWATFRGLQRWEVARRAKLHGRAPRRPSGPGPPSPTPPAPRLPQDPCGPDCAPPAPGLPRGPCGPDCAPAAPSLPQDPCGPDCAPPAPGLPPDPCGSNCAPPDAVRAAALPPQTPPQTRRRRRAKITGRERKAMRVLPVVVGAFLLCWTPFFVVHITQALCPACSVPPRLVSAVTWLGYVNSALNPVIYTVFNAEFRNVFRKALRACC
# [5] = Selectivity for dopamine D5 receptor over dopamine D1 receptor
# T1 sequence (P21728 whole entry): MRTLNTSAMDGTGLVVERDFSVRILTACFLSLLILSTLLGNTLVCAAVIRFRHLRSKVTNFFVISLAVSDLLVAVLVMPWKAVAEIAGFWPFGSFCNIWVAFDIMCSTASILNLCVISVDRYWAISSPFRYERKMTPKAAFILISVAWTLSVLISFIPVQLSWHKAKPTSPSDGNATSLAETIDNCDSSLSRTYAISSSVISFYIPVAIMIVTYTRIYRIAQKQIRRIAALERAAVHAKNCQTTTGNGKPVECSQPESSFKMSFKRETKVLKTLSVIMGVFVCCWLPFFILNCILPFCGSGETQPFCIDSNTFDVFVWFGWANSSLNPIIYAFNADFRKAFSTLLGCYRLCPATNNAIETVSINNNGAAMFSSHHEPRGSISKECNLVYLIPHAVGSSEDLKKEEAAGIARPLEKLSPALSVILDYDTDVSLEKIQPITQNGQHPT
# Chain of D(3) dopamine receptor (P35462 whole entry): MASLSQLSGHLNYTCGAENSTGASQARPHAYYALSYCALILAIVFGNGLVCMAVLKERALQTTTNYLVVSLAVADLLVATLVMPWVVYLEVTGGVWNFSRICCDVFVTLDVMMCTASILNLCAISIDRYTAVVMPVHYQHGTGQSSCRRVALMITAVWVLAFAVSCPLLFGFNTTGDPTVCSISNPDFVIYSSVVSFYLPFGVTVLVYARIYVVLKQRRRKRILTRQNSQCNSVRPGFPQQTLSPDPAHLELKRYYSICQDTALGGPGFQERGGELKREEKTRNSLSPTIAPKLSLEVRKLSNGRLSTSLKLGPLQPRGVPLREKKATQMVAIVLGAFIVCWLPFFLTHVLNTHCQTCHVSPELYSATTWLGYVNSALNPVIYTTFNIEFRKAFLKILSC
# Chain of D(1B) dopamine receptor (P21918 whole entry): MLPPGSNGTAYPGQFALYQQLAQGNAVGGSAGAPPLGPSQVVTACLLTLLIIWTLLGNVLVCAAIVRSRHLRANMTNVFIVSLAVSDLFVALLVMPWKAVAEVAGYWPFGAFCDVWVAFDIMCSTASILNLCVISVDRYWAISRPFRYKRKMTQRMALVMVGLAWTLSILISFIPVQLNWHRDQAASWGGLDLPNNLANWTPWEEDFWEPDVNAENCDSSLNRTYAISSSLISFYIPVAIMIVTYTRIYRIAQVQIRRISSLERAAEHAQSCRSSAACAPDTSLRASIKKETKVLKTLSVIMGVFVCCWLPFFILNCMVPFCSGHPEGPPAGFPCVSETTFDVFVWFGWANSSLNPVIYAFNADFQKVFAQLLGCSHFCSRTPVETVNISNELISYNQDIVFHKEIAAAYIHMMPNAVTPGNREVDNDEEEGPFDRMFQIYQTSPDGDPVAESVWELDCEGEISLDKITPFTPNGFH
# T2 sequence (P14416 whole entry): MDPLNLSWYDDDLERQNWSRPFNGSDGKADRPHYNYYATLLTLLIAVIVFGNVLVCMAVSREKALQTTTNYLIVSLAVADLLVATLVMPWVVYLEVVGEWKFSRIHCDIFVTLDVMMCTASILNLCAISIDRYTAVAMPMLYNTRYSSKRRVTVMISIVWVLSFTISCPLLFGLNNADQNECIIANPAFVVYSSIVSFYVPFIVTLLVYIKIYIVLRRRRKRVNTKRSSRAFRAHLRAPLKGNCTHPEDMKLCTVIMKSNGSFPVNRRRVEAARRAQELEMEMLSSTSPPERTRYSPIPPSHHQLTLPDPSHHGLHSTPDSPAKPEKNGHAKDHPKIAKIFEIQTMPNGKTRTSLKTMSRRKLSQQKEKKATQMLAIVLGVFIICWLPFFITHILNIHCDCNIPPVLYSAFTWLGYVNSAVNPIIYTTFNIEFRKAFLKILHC
Compound,Ki (D(1A) dopamine receptor [1]) [nM],Ki (D(2) dopamine receptor [2]) [nM],Ki (D(1B) dopamine receptor) [nM],Activity (D(1A) dopamine receptor [3]),Ki (D(3) dopamine receptor) [nM],Activity (D(2) dopamine receptor [4]),Ki (D(4) dopamine receptor) [nM],Selectivity ratio [5]
c1ccc2c(c1)CCN1CCc3[nH]c4ccccc4c3C21 (centres undefined),2100,1480,> 10000,Active,> 10000,Active,> 10000,
CN1CCc2ccccc2Cc2c[nH]c3cccc(c23)C1,> 10000,> 10000,> 10000,,> 10000,,> 10000,
CN1CCc2ccccc2Cc2c[nH]c3cccc(c23)CC1,4.2,4,2.5,Active,42.9,Active,39.1,
CN1CCc2ccccc2Cc2c([nH]c3ccccc23)CC1,28.5,55.1,10.3,Active,513,Active,225,
CN1Cc2ccccc2[C@@H]2c3cccc4[nH]cc(c34)C[C@H]21,,,,,,,,10
CN1CCc2ccccc2Cc2[nH]c3ccccc3c2CC1,,,,Active,,Active,,
c1ccc2c(c1)CCN1Cc3cccc4[nH]cc(c34)C21 (centres undefined),,,,Active,,Active,> 10000,
c1ccc2c(c1)CCN1CCc3cccc4[nH]cc(c34)C21 (centres undefined),1840,4460,1520,Active,> 10000,Active,> 10000,
